Data published in ChEMBL document CHEMBL1147041, “Modulation of human neural stem cell differentiation in Alzheimer (APP23) transgenic mice by phenserine” (2007).
Calls of active or inactive are those of the source. The rule behind the calls is not given here.

Assays:
Mus musculus [1] = assay: Decrease in amyloid precursor protein expression in APP23 transgenic mouse hippocampus at 25 mg/kg/day, ip for 14 days by Western blot relative to control; type: functional; design: scale not given: the % may be the effect or the level left; conditions: route intraperitoneal
Mus musculus [2] = assay: Decrease in amyloid precursor protein expression in wild type mouse cerebral cortices at 25 mg/kg/day, ip for 14 days by Western blot relative to control; type: functional, organism-based
[3] = Effect on neuronal differentiation of human neural stem cells transplanted in APP23 transgenic mouse hippocampus CA2 region assessed as increase of beta-3 tubulin+/BrdU+ count at 25 mg/kg/day, ip for 14 days; type: functional, Neural stem cell; conditions: route intraperitoneal
Procedure, shortened: (§1)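 Mice received daily i.p. drug or saline for 14 days. BrdU-labelled (3 µM, 48 h) fetal human neural stem cells, ≈105 cells, were then injected into the right lateral ventricle with no immunosuppression. Daily injections resumed for 1 week after a 2-day recovery. At 6 weeks, 20 µm coronal sections from paraformaldehyde-perfused brains were double-stained for BrdU plus GFAP or β-III tubulin. Cells were counted bilaterally at ×400 on 4–6 sections per mouse, n = 6–7 per group, and compared by ANOVA.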

[4] = Effect on glial differentiation of human neural stem cells transplanted in APP23 transgenic mouse hippocampus assessed as reduction of GFAP+/BrdU+ count at 25 mg/kg/day, ip for 14 days by fluorescent immunohistochemistry; type: functional, Neural stem cell; design: scale not given: the % may be the effect or the level left; conditions: route intraperitoneal; procedure, shortened: as §1
Mus musculus [5] = assay: Decrease in glial fibrillary acidic protein expression in APP23 transgenic mouse hippocampus at 25 mg/kg/day, ip for 14 days by Western blot relative to control; type: functional; design: scale not given: the % may be the effect or the level left; conditions: route intraperitoneal
[6] = Effect on neuronal differentiation of human neural stem cells transplanted in APP23 transgenic mouse somatosensory region assessed as increase of beta-3 tubulin+/BrdU+ count at 25 mg/kg/day, ip for 14 days; type: functional, Neural stem cell; conditions: route intraperitoneal; procedure, shortened: as §1
[7] = Effect on neuronal differentiation of human neural stem cells transplanted in wild type mouse hippocampus CA1 region assessed as increase of beta-3 tubulin+/BrdU+ count at 25 mg/kg/day, ip for 14 days; type: functional, Neural stem cell; conditions: route intraperitoneal; procedure, shortened: as §1
[8] = Effect on neuronal differentiation of human neural stem cells transplanted in APP23 transgenic mouse motor cortex region assessed as increase of beta-3 tubulin+/BrdU+ count at 25 mg/kg/day, ip for 14 days; type: functional, Neural stem cell; conditions: route intraperitoneal; procedure, shortened: as §1
Mus musculus [9] = assay: Decrease in amyloid precursor protein expression in APP23 transgenic mouse cerebral cortices at 25 mg/kg/day, ip for 14 days by Western blot relative to control; type: functional, organism-based
[10] = Effect on neuronal differentiation of human neural stem cells transplanted in APP23 transgenic mouse hippocampus CA1 region assessed as increase of beta-3 tubulin+/BrdU+ count at 25 mg/kg/day, ip for 14 days; type: functional, Neural stem cell; conditions: route intraperitoneal; procedure, shortened: as §1

For `CN1CC[C@]2(C)c3cc(OC(=O)Nc4ccccc4)ccc3N(C)C12` (stereo not given in full), the Activity (Mus musculus [1]) was 38%, the Activity (Mus musculus [2]) was “Active” and the Activity [3] was 32%. For the same molecule, the Activity [4] was 28%, the Activity (Mus musculus [5]) was 36% and the Activity [6] was 32%. The Activity [7] was 40%, the Activity [8] was 32% and the Activity (Mus musculus [9]) was “Active”. The Activity [10] was 32%.
